Bioassay records (PubChem)
Hits are enriched below; roughly 1.8% of the tested compounds scored in any of these assays.
CHRM5 agonist: CHRM5 agonism in calcium assay. activation, % at 3 µM. 360,000 tested, 0.19% active. P08912. AID 624037. CHO-K1 hM5 cells, Fluo-8 calcium fluorescence; 0% DMSO wells, 100% maximal acetylcholine response;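 active = activation above the run's mean over test compounds plus 3 SD, cut at about 23% in these data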;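 also: signal is peak over basal fluorescence ratio across the kinetic read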
M4 antag: CHRM4 antagonism in calcium assay; P08173; CHO-hM4 cells, ACh EC80, Fluo-8 calcium fluorescence; inhibition, % at 3 µM; 360,000 tested, 0.73% active; AID 624125;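 active = inhibition above its plate's cutoff, the mean inhibition of sample wells plus 3 SD, cut at about 27% in these data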
Target sequence (P08173 whole entry, looked up): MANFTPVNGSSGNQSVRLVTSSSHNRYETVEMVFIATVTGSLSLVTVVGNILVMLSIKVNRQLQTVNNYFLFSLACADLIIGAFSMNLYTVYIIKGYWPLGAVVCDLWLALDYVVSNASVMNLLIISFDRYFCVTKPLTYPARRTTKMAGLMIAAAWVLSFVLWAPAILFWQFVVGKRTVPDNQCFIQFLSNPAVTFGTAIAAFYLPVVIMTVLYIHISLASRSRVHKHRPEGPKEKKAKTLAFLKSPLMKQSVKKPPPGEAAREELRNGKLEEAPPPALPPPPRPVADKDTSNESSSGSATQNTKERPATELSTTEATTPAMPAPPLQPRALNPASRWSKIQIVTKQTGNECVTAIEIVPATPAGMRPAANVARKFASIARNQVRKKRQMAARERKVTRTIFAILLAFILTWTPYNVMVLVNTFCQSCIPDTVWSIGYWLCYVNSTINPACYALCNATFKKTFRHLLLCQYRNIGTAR
CHRM4 PAM: CHRM4 positive allosteric modulation; activation, % at 3 µM; P08173; AID 624126; CHO-K1 hM4/Gqi5, Fluo-8 calcium fluorescence, ACh EC20; 0% = ACh EC20, 100% = maximal ACh; 360,000 tested, 0.4% active;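 active = activation above its plate's cutoff, the mean activation of sample wells plus 3 SD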
M5 PAM: potentiates acetylcholine response at human M5 receptor | activation, % at 3 µM | AID 624038 | CHO-K1 hM5, Fluo-8 calcium, ACh EC20 PAM; 0% = ACh EC20, 100% = ACh EC100 | P08912 | 360,000 tested, 0.3% active;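 active = activation above the run cutoff, the mean activation of all test compounds plus 3 SD, cut at about 18% in these data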
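system = human M5 receptor in CHO-K1 cells | reagent = EC20 acetylcholine as agonist stimulus | compound dosing = single-point, 3 µM nominal | incubation = Fluo-8 loading 80 min at 37 °C plus 30 min room temperature | detection = Fluo-8 calcium dye fluorescence, kinetic read | benchmarks = low control EC20 acetylcholine (0%), high control EC100 acetylcholine (100%)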
M5 antag: CHRM5 antagonism in calcium assay. CHO-hM5 cells, Fluo-8 calcium fluorescence, ACh EC80. inhibition, % at 3 µM. 360,000 tested, 0.59% active. AID 624040;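 active = inhibition above a per-plate cutoff, the mean of that plate's test compounds plus 3 SD, cut at about 27% in these data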
CHRM4 agonist: agonists of human muscarinic M4 receptor (CHRM4); AID 624127; 360,000 tested, 0.14% active; CHO-K1 hM4/Gqi5, Fluo-8 calcium fluorescence; vehicle 0%, full acetylcholine response 100%; P08173; activation, % at 3 µM;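 active = activation above the run mean over all test wells plus 3 SD, cut at about 32% in these data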;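 also: peak over basal fluorescence ratio per well then scaled between controls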
Each line names hits and unclear results; the compound was inactive in the other large screens; ! = a repeat was not active.

O=C(O)C1C2CCC(O2)C1C(=O)Nc1ccc(F)cc1 (configuration not stated)	M5 antag 35
O=S(=O)(CCc1nc2ccccc2[nH]1)c1ccc(Cl)cc1	CHRM4 PAM 22.9
c1ccc2c(Nc3ccc4c(c3)OCCO4)c3c(nc2c1)CCCC3	M5 antag 43.7
COc1ccccc1CCC(=O)Nc1ccc2c(c1)c(=O)n(C)n2C	none
Cc1cc(C)n(-c2ccc(C(=O)Nc3cccc(S(=O)(=O)N(C)C)c3)cc2)n1	none
O=C(NCCCn1ccnc1)c1cc2ccccc2o1	none
CCCCNC(=O)C(NC(=O)c1cnc(C)cn1)C(=O)c1ccccc1 (configuration not stated)	none
Cc1noc(C)c1C(=O)Nc1nnc(-c2ccccc2)s1	none
COc1ccc(NC(=O)c2sc3nc(C)cc(C)c3c2N)cc1	none
CC(=O)Nc1ccc(S(=O)(=O)N(C)CC(=O)OC(C)C(=O)NC2(C#N)CCCCC2)cc1 (configuration not stated)	none
Cc1oc2c(CN3CCOCC3)c(O)ccc2c(=O)c1-c1ccc(Cl)cc1	none
Cc1ccc(S(=O)(=O)Nc2ccc3nc(C)sc3c2)cc1	M5 antag 30.1
Cn1c(Oc2cccnc2CN2CCCC2)nc2cc(-c3cccc(C(F)(F)F)c3)sc2c1=O	none
CC(C)(C)OC(=O)Nc1ccccc1-n1nnnc1C(C(=O)c1ccc(F)cc1)N1CCOCC1 (configuration not stated)	none
O=C(COC(=O)c1nc(Cl)ccc1Cl)Nc1ccc(Cl)cc1	CHRM4 PAM 22.0
CCc1nc2ccc(C(=O)NCc3cccs3)cn2c1N(CC)Cc1cccc(Br)c1	none
CCCOc1ccc(OC(=O)c2ccc(Br)o2)cc1	CHRM4 agonist 76.1
CC(=O)N1CCN(C(=O)CCc2nc3ccccc3c(=O)[nH]2)CC1	none
CC(=NNC(=S)N1CCN(c2ccccn2)CC1)c1nccs1	M4 antag 42.9, M5 antag 29.2
CCCS(=O)(=O)NC(=O)C1(C)CCN(C(=O)c2cc(F)cc(F)c2)C1 (configuration not stated)	none
CC1(C(=O)NS(=O)(=O)c2cccc(C#N)c2)CCN1C(=O)c1ccco1 (configuration not stated)	none
Cc1onc(-c2c(F)cccc2Cl)c1C(=O)Nc1nnc(C(F)(F)F)s1	M5 antag 29.0
CNC[C@H](Cc1ccccc1)NC[C@@H](Cc1cccc2ccccc12)NCCc1ccc(C)cc1	M4 antag 38
O=C(c1ccc(F)cc1)N1CCCN(c2nc(-c3ccccc3)ns2)CC1	M5 PAM 19.6
CCCCN1CCCCC1(C)C(=O)NCc1ccc2c(c1)OCO2 (configuration not stated)	none
O=C(CN1C(=O)CCC1=O)Nc1ccc(Br)cc1	none
CCOC(=O)C1CCN(Cc2cc(Cl)c3ccccc3c2O)CC1	M4 antag 28.5
COc1ccc2cc(CN(C)C(=O)CN3C(=O)NC4(CCCC4)C3=O)ccc2c1	none
CC(=O)Nc1cccc(-c2ccnc3c2CC(C)(C(=O)Nc2cccnc2)O3)c1 (configuration not stated)	none
CN1/C(=C\P(=O)(N(C)C)N(C)C)C(C)(C)c2ccccc21	M5 antag 33.7
CCOC(=O)C1(C)CCCCN1C(=O)c1cccnc1 (configuration not stated)	CHRM4 PAM 19
Cc1sc2ncnc(N3CCC(C(=O)Nc4ccc(Cl)cc4Cl)CC3)c2c1C	CHRM4 PAM 38.3
CN(C(=O)CSc1nc2[nH]ncc2c(=O)[nH]1)c1ccccc1	CHRM4 PAM 18.5
CC1CCc2c(nc3nc[nH]n3c2=O)C1 (configuration not stated)	none
Cc1ccc2nc(SCC(=O)O)nc(C)c2c1	CHRM4 PAM 19
COC(=O)[C@]12CCCCC=C1N(CCC1=CCCCC1)C(=O)[C@H](CC(=O)NCc1cccc3ccccc13)C2	none
O=NN(CCc1ccncc1)c1ccc(OCc2ccccc2)cc1	M5 antag 34
Cn1nc(C(F)(F)F)c(/C=N/OC(=O)c2ccccc2)c1SCc1ccccc1Cl	M4 antag 30.0
COc1ccc(-c2n(CC(=O)OC3CC(C)CCC3C(C)C)c3ccccc3[n+]2C)cc1 (configuration not stated)	M5 antag 39.9
C=CCn1c(SCC(=O)NC2CCCC2)nc2ccccc21	none
CC(C)COC(=O)N1CCCCC1c1cc(C(=O)NCc2ccccc2)no1 (configuration not stated)	none
O=C(C1CCCCC1)N1CCC2CC1c1cc(N3CCCCC3)ccc12 (configuration not stated)	M4 antag 37.2
CCc1ccc2[nH]c(C(=O)Nc3ccc(C)c(F)c3)cc2c1	none
Clc1cccc2sc(N3CCCC3)nc12	none
COc1ccc2nc(C)cc(Nc3ccc(C)cc3)c2c1	none
COCCNC(=O)/C(C#N)=C/c1c(N2CCCCCC2)nc2ccccn2c1=O	M4 antag 99
Nc1c(C(=O)O)sc2nc(-c3ccccc3)cc(-c3ccc(F)cc3)c12	M5 PAM 20.6
CC(C)CC1C(=O)N(Cc2cn(CC3CCCCC3)nn2)CCS(=O)(=O)N1Cc1ccc(-c2ccncc2)cc1 (configuration not stated)	none
O=C(Nc1ccccc1)c1ccccc1OCC(O)CN1C(=O)c2ccccc2S1(=O)=O (configuration not stated)	M4 antag 32
COc1ccccc1NC(=O)Nc1nc(C(N)Cc2ccccc2)cs1 (configuration not stated)	none
COC(=O)CCCCC1SCC2NC(=O)NC21 (configuration not stated)	M5 PAM 23.2
CCN(CC)c1ccc2cc(C(C)=O)c(=O)oc2c1	none
COCCCNC(=O)N1c2ccccc2Sc2ccccc21	none
Cc1nn(-c2ccccc2)c(N)c1Sc1cccc([N+](=O)[O-])c1	none
CN(C)c1ccc(/C=C(/C#N)C(=O)Nc2nc3c(s2)CCN(Cc2ccccc2)C3)cc1	CHRM5 agonist 48.8
N#Cc1nc(-c2ccc(F)cc2)oc1N1CCN(C(=O)c2ccco2)CC1	none
